According to ChEMBL document CHEMBL5104212, “Green synthesis of 3-methyl-4-(hetero)aryl methylene isoxazole-5(4H)-ones using WEOFPA/glycerol: evaluation of anticancer and electrochemical behaviour properties” (RSC Med Chem, 2022):

Legend:
[1] = Electrochemical behavior of the compound assessed as reduction potential peak by measuring […] current in DMSO using Ag/AgCl reference electrode by cyclic voltammetry; format: physicochemical
[2] = Electrochemical behavior of the compound assessed as oxidation potential peak by measuring […] current in DMSO using Ag/AgCl reference electrode by cyclic voltammetry; format: physicochemical
[3] = test system: A549; assay: Anticancer activity against human A549 cells assessed as inhibition of cell growth incubated for 48 hrs by MTT assay; format: functional, cell-based; settings: A549, 48 h
Procedure, shortened: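 A549 cells were seeded in 96-well plates and held overnight at 37°C, 95% humidity, 5% CO₂. Compounds came from DMSO stock dilution series and were added at 100, 50, 25, 12.5, 6.25 and 3.125 μg/mL for 48 hrs. Wells were PBS-washed, given MTT for 4h at 37°C, and formazan was dissolved in DMSO. A570 was read, and survival was taken as mean test OD over mean negative-control OD ×100.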

Activity [1]	Activity [2]	IC50 [3] [µM]	SMILES
Active	Active	59.2	COc1ccc(/C=C2/C(=O)ON=C2C)cc1OC
Active	Active	22.8	CC1=NOC(=O)/C1=C/c1c(O)ccc2ccccc12
Active	Active	183	CC1=NOC(=O)/C1=C/c1ccc[nH]1
Active	Active	14.2	CC1=NOC(=O)C1Cc1cccs1 (stereo not given)
Active	Active	8.99	CC1=NOC(=O)/C1=C/c1c(Cl)[nH]c2ccccc12
Active	Active	12.3	CC1=NOC(=O)/C1=C/c1cn(-c2ccccc2)cc1-c1ccccc1
Active	Active	107	CC1=NOC(=O)/C1=C/c1c[nH]c2ccccc12
Active	Active	37.4	CC1=NOC(=O)/C1=C/c1c(-c2ccccc2)[nH]c2ccccc12
		8.73	COc1cccc2c1C(=O)c1c(O)c3c(c(O)c1C2=O)C[C@@](O)(C(=O)CO)C[C@@H]3O[C@H]1C[C@H](N)[C@H](O)[C@H](C)O1 [DOXORUBICIN]
